Measured values: ChEMBL document CHEMBL1772955, “Synthesis, metabolic stability and antiviral evaluation of various alkoxyalkyl esters of cidofovir and 9-(S)-[3-hydroxy-2-(phosphonomethoxy)propyl]adenine” (Bioorg Med Chem, 2011)

Legend:
[1] = tested on: BSC-1; test: (§1) Cytotoxicity against african green monkey BSC1 cells after 2 to 4 hrs by MTS assay; format: cell-based; settings: chlorocebus aethiops, bsc-1
Procedure, shortened: (§2)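 BSC-1 cells (5000 per reaction) mixed with serial compound dilutions in DMEM/2% Fetal Clone II, without virus. At the set time point, MTS reagent added for 2-4 h and OD490 read. Viability taken relative to untreated cells; CC50 from concentration versus % viability plot.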

[2] = Antiviral activity against Cowpox virus (Brighton Red) infected in human HFF cells after 3 days by plaque reduction assay; format: functional, cell-based; settings: 72 h
[3] = Selectivity index, ratio of CC50 for human HFF cells to EC50 for Cowpox virus (Brighton Red); format: toxicity, cell-based; settings: read-out: Ratio CC50/EC50
[4] = Selectivity index, ratio of CC50 for human HFF cells to EC50 for Vaccinia virus Copenhagen; format: toxicity, cell-based; settings: read-out: Ratio CC50/EC50
[5] = tested on: Vaccinia virus; test: Antiviral activity against Vaccinia virus Copenhagen infected in human HFF cells after 3 days by plaque reduction assay; format: functional, organism-based; settings: Orthopoxvirus vaccinia, 72 h
[6] = tested on: Liver; test: Metabolic stability in human liver S9 fraction assessed as compound degradation at 1 uM after 90 mins by HPLC/MS/MS; format: ADME, subcellular; settings: s9, 1.5 h
Procedure, shortened: (§3)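 Liver S9 fraction at 3 mg/mL protein in phosphate buffer, test article 1 μM or 10 μM final; 2 min equilibration at 37 °C, then reaction started with 1x NADPH regeneration system. Samples taken from time zero to 90 min into 1% ammonium hydroxide in N-propyl alcohol. Analysed by C8 HPLC with water/isopropyl alcohol (0.1% formic acid) gradient and ESI-MS. 7-Ethoxycoumarin run as positive control.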

[7] = tested on: HFF; test: Cytotoxicity against human HFF cells assessed as reduction in cell viability after 7 days by neutral red uptake assay; format: cell-based; settings: 168 h
Procedure, shortened: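 Uninfected HFF cells seeded at 2.5×10^4/well and grown 24 h to monolayer. Medium replaced by MEM/2% FBS containing graded compound concentrations; 7 d incubation. Cells stained with 0.01% neutral red, absorbance at 540 nm; CC50 interpolated as 50% viability loss.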

[8] = tested on: Liver; test: Metabolic stability in human liver S9 fraction assessed as compound degradation at 10 uM after 90 mins by HPLC/MS/MS; format: ADME, subcellular; settings: s9, 1.5 h; procedure, shortened: as §3
[9] = Selectivity index, ratio of CC50 for african green monkey BSC1 cells to EC50 for Ectromelia virus Moscow; format: toxicity, cell-based, BSC-1; settings: read-out: Ratio CC50/EC50
[10] = Metabolic stability in human liver S9 fraction assessed as compound remaining at 1 uM after 90 mins by HPLC/MS/MS; format: ADME, subcellular; settings: read-out: Stability
Procedure, shortened: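 Liver S9 (human or monkey, 3 mg/mL protein, phosphate buffer) with test article at 1 or 10 μM final, pre-equilibrated about 2 min at 37 °C. Started with 1x NADPH regeneration system, sampled 0-90 min into 1% NH4OH in n-propanol. Held cold ≥48 h, centrifuged, C8 LC (water/isopropanol, 0.1% formic acid) with ESI-MS; 7-ethoxycoumarin as activity control.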

[11] = tested on: Ectromelia virus Moscow; test: Antiviral activity against Ectromelia virus Moscow infected in african green monkey BSC1 cells after 4 to 5 days by plaque reduction assay; format: functional, organism-based; settings: BSC-1
[12] = as §1; format: cell-based, BSC-1; settings: chlorocebus aethiops, BSC1 cells; procedure, shortened: as §2
[13] = tested on: Liver; test: Metabolic stability in human liver S9 fraction assessed as compound disappearance at 1 uM after 90 mins by HPLC/MS/MS; format: ADME, subcellular; settings: s9, 1.5 h; procedure, shortened: as §3
[14] = tested on: Liver; format: ADME, subcellular, S9 fraction; settings: rat, s9, 1.5 h, 10 µM
[15] = tested on: Liver; test: Metabolic stability in human liver S9 fraction assessed as compound disappearance at 10 uM after 90 mins by HPLC/MS/MS; format: ADME, subcellular; settings: s9, 1.5 h; procedure, shortened: as §3
[16] = tested on: Liver; format: ADME, subcellular, S9 fraction; settings: rat, s9, 1.5 h, 1 µM
[17] = tested on: Liver; format: ADME, subcellular, Cavia porcellus, S9 fraction; settings: guinea pig, s9, 1.5 h, 1 µM
[18] = tested on: Liver; format: ADME, subcellular, Cavia porcellus, S9 fraction; settings: guinea pig, s9, 1.5 h, 10 µM

SMILES	CC50 [1]	EC50 [2]	selectivity ratio [3]	selectivity ratio [4]	EC50 [5]	Stability [6]	CC50 [7]	Stability [8]	selectivity ratio [9]	remaining at 1.5 h, 1 µM [10]	EC50 [11]	CC50 [12]	Stability [13]	Stability [14]	Stability [15]	Stability [16]	Stability [17]	Stability [18]
CC(C)CCCCCCCCCCCCCCOCCCOP(=O)(O)CO[C@H](CO)Cn1cnc2c(N)ncnc21	11.7 µM	40 nM	285	285	40 nM	Stable	11.4 µM	Stable	266	91.3%	44 nM	–	–	–	–	–	–	–
CC(C)CCCCCCCCCCCCCCOCCCOP(=O)(O)CO[C@H](CO)Cn1ccc(N)nc1=O	78 µM	100 nM	150	75	200 nM	–	15 µM	–	1810	–	43 nM	–	–	–	–	–	–	–
Nc1ccn(C[C@@H](CO)OCP(=O)(O)OCCCOCCCCCCCCCCCCCCC2CC2)c(=O)n1	74 µM	500 nM	112	187	300 nM	–	56 µM	–	100	88%	740 nM	–	–	–	–	–	–	–
CCCCCCCCCCCCCCCCCCOC[C@@H](COP(=O)(O)CO[C@H](CO)Cn1ccc(N)nc1=O)OCc1ccccc1	–	300 nM	157	118	400 nM	–	47 µM	–	1100	92.3%	30 nM	35 µM	–	–	–	–	–	–
CC(C)CCCCCCCCCCCCOCCCOP(=O)(O)CO[C@H](CO)Cn1ccc(N)nc1=O	82 µM	300 nM	123	123	300 nM	–	37 µM	–	210	–	390 nM	–	–	–	–	–	–	–
CC(C)CCCCCCCCCCCOCCCOP(=O)(O)CO[C@H](CO)Cn1ccc(N)nc1=O	82 µM	800 nM	55	44	1000 nM	–	44 µM	–	234	–	350 nM	–	–	–	–	–	–	–
C=CCCCCCCCCCCCCCCOCCOP(=O)(O)CO[C@H](CO)Cn1cnc2c(N)ncnc21	2.32 µM	20 nM	85	85	20 nM	Unstable	1.7 µM	Unstable	7.2	–	320 nM	–	–	–	–	–	–	–
CCCCCCCCCCCCCCCCOCCOP(=O)(O)CO[C@H](CO)Cn1cnc2c(N)ncnc21	40.5 µM	90 nM	156	156	90 nM	–	14 µM	–	289	–	140 nM	–	–	–	–	–	–	–
CC(C)CCCCCCCCCCCCCCOCCOP(=O)(O)CO[C@H](CO)Cn1cnc2c(N)ncnc21	59.6 µM	10 nM	250	250	10 nM	–	2.5 µM	–	5960	–	10 nM	–	–	–	–	–	–	–
CCCCCCCCCCCCCCCCOCCCOP(=O)(O)CO[C@H](CO)Cn1cnc2c(N)ncnc21	84.7 µM	20 nM	140	280	–	Stable	2.8 µM	Stable	1280	–	66 nM	–	–	–	–	–	–	–
CCCCCCCCCCCCCCCCOCCCOP(=O)(O)CO[C@H](CO)Cn1ccc(N)nc1=O [BRINCIDOFOVIR]	25.3 µM	200 nM	125	313	–	–	25 µM	–	202	83.3%	125 nM	–	Stable	Stable	Stable	Stable	Stable	Stable
